# Experimental data from PubChem BioAssay AID2300 (The Scripps Research Institute Molecular Screening Center, 2010).
# The campaign covered roughly 320,000 compounds. About 380 (0.12%) were called active.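 How the source made its calls: active means percent inhibition above the cutoff of mean plus 3 SD of all tested compounds, set per screening campaign (cut at about 20% in these data); inactive means the rest.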 The full list was thinned out, with actives kept by preference.
# Target: Photoreceptor-specific nuclear receptor (Homo sapiens) (UniProt Q9Y5X4)
# Assay: inhibitors of NR2E3-RetCOR corepressor binding, primary screen, NR2E3 agonist project, biochemical, TR-FRET, GST-NR2E3, biotin-RetCOR (AID 2300);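 further: 0% = DMSO wells and 100% = biotin wells as full block of FRET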
# Conditions: 1536-well, at 4.78 µM, active compounds read high
# In short: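 System: GST-tagged NR2E3 plus biotinylated RetCOR corepressor; Buffer or medium: pH 7.5 Tris-based buffer; Probe or stimulus: RetCOR corepressor, biotinylated, 7 nM; Doses: compound at 4.8 µM, single dose; Schedule: 5 h incubation at 4 °C; Technique: time-resolved FRET; Evaluation: percent inhibition of TR-FRET ratio; Replication: one well per compound, singlicate testing.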
# Chain of Photoreceptor-specific nuclear receptor (Homo sapiens) (Q9Y5X4 whole entry, looked up): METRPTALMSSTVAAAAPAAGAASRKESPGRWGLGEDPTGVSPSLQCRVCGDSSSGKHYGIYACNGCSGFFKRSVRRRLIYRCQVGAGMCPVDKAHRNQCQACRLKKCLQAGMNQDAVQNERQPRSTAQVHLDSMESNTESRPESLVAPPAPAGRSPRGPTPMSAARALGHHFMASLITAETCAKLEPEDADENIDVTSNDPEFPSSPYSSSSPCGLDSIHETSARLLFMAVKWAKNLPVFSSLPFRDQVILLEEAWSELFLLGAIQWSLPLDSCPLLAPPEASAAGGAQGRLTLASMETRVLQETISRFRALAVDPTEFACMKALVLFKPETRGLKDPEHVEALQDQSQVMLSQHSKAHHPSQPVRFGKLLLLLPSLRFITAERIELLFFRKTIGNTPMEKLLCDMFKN
row,Structure (SMILES),inhibition of corepressor binding
1,O=C(Nc1ccccc1Cl)NC1(C(=O)N2CCOCC2)CCCCC1,1.2% (inactive)
2,Cc1ccc(CN2CCN(c3ccccc3Cl)CC2)o1,0.07% (inactive)
3,O=C(COC(=O)c1ccc(F)cc1F)Nc1ncccn1,8.41% (inactive)
4,Cc1ccn(C(CC(=O)c2ccc(Br)cc2)C(=O)O)n1 (stereo not given),0.75% (inactive)
5,CC1(C)Cc2ccccc2-c2nc(CN3CCOCC3)[nH]c(=O)c21,0.32% (inactive)
6,O=C(NCCO)C(=O)NCC(c1ccc2c(c1)OCO2)N1CCN(c2ccc(F)cc2)CC1 (stereo not given),-1.84% (inactive)
7,CCC[C@H]1CCCC/C=C\CCCC(=O)OCCN1C(=O)OC(C)(C)C,-1.54% (inactive)
8,O=C(Nc1nccs1)C1CCN(S(=O)(=O)c2ccc(Cl)c(C(F)(F)F)c2)CC1,5.22% (inactive)
9,CCCOC1CCCN(Cc2cn(C)nc2-c2ccccc2F)C1 (stereo not given),-1.73% (inactive)
10,O=C(c1ccc(Br)o1)N(c1ccccn1)C1CCCCC1,-1.56% (inactive)
11,CCOc1ccc(CCNC(=O)C2=C(C)C(=O)OC23CCC(C)CC3)cc1OCC (stereo not given),-3.37% (inactive)
12,CCOc1ccc(NC(=O)N2CC=C(n3c(=O)[nH]c4ccccc43)CC2)cc1,1.76% (inactive)
13,COCCNC(=O)Nc1ccc2nc(-c3ccco3)c(-c3ccco3)nc2c1,30.4% (active)
14,COc1ccc(N2CCN(C(=O)C3CCN(S(=O)(=O)c4ccc(C)cc4)CC3)CC2)cc1,6.37% (inactive)
15,O=C1NC(c2ccccc2)=NC1(Nc1ccccn1)C(F)(F)F (stereo not given),0.74% (inactive)
16,O=C(NCCCNC(=O)NC1CCCCC1)NC1CCCCC1,1.65% (inactive)
17,CC(C)(C)NC(=O)/C(=C/c1cccnc1)NC(=O)c1ccco1,-5.01% (inactive)
18,CC(NC(=O)c1ccc(S(=O)(=O)Nc2ccccc2)cc1)c1ccc(S(N)(=O)=O)cc1 (stereo not given),2.43% (inactive)
19,O=C(/C=C/c1cccc([N+](=O)[O-])c1)NCCSCc1ccco1,0.28% (inactive)
20,Cc1ccc(N2C(=O)C(CC(=O)Nc3cccc(F)c3)N(CCc3ccncc3)C2=O)cc1 (stereo not given),-1.41% (inactive)
21,COc1ccc(C)cc1S(=O)(=O)NCCc1ccccc1,2.48% (inactive)
22,COc1cccc(N2C(=O)CN(Cc3ccccc3)C2=S)c1,-3.57% (inactive)
23,CC[C@@H](C)[C@@H](C(=O)N1CCN(C(=O)OC(C)(C)C)CC1)n1cc(CCC(=O)O)nn1,2.89% (inactive)
24,COc1cc(C(=O)Nc2ncccc2C)ccc1OCC(=O)N1CCOCC1,2.79% (inactive)

row,Structure (SMILES),inhibition of corepressor binding
1,CCCOc1ccc(C2C(C(=O)c3ccc(C)o3)=C(O)C(=O)N2CCCn2ccnc2)cc1 (stereo not given),11.4% (inactive)
2,O=C(CNC(=O)c1ccc(Br)o1)NCC1CCCO1 (stereo not given),1.48% (inactive)
3,CCc1nn(CCCC(=O)NCc2ccc(C)cc2)c(=O)c2cc3occc3n12,1.62% (inactive)
4,C[C@@H](NC(=O)c1nc[nH]c1C(=O)N1CCN(C(=O)OC(C)(C)C)CC1)c1ccccc1,0.22% (inactive)
5,CCCC(=O)N1CCC(CCC(=O)NC2CC2)CC1,0.01% (inactive)
6,O=c1ccc2c(-c3ccccc3S(=O)(=O)O)c3ccc(O)c(O)c3oc-2c1O,13.9% (inactive)
7,O=C(CCCCO)c1ccc(O)c(Cl)c1,-2.2% (inactive)
8,Cc1c(Cl)cccc1NC(=O)[C@@]1(CC(=O)O)CC(/C=C/c2ccccc2)=NO1,-2.16% (inactive)
9,O=C(Nc1ccccn1)C1CCN(S(=O)(=O)c2ccc3c(c2)OCCO3)CC1,2.07% (inactive)
10,COc1cc2[nH]c(=S)n(Cc3ccc(F)cc3)c(=O)c2cc1OC,-2.77% (inactive)
11,Cc1cc(C)c(C)c(S(=O)(=O)N2CCN(C(=O)c3ccc4c(=O)n5c(nc4c3)CCC5)CC2)c1C,-2.52% (inactive)
12,CC1(C)CN(c2ccc(-c3ccnc4ncnn34)cc2)C1=O,-0.76% (inactive)
13,O=C(NNC(=O)C1CCC1)c1ccccc1,3.19% (inactive)
14,Cc1ccc(C(=O)Nc2ccc(C)c(S(=O)(=O)N(C)C)c2)s1,-3.92% (inactive)
15,CSc1sc(C)cc1C1C(C#N)=C(N)N(c2cccnc2)C2=C1C(=O)CCC2 (stereo not given),0.82% (inactive)
16,CCOC(=O)N1CCC(=NNC(N)=O)CC1,0.68% (inactive)
17,COc1cc(C2C3C(=O)N(c4ccccc4)C(=O)C3ON2c2ccccc2)ccc1O (stereo not given),1.53% (inactive)
18,O=C(COc1coc(CN2CCN(c3ccccc3F)CC2)cc1=O)N1CCc2ccccc21,-1.02% (inactive)
19,CSc1nc2c(c(=O)[nH]1)C(c1cccc(Cl)c1Cl)CC(=O)N2 (stereo not given),5.66% (inactive)
20,CC(=O)COc1ccc2c(-c3ccccc3)cc(=O)oc2c1,3.24% (inactive)
21,COc1ccc(C2c3[nH]c4ccccc4c3CCN2CCCn2cccn2)cc1C (stereo not given),1.77% (inactive)
22,CCOC(=O)c1c(NC(=O)CSc2nnc(CNc3ccc(C)cc3C)o2)sc(C)c1C,-0.79% (inactive)
23,Cc1ccc(C(C)C)c(OCc2nnc(SCC(=O)Nc3nccs3)n2C)c1,2.5% (inactive)
24,Cc1ccccc1NC(=O)COc1cccc2c1CCNC2=O,-2.78% (inactive)

row,Structure (SMILES),inhibition of corepressor binding
1,Oc1c(Br)cc(/C=N/NC(=S)NCC2CCCO2)cc1Br (stereo not given),1.11% (inactive)
2,CC[N+](C)(CC)CCC[n+]1c(-c2ccccc2)c2cc(N)ccc2c2ccc(N)cc21,41.5% (active)
3,CCOc1cc(NC(=S)NCCCOC)c(OCC)cc1NC(=O)c1ccco1,1.79% (inactive)
4,CCCc1cc(=O)[nH]c(SCC(=O)Nc2sc3c(c2C#N)CCCC3)n1,1.75% (inactive)
5,CC1(C)C2CCC1(CS(=O)(=O)NCCc1c[nH]c3ccccc13)C(=O)C2 (stereo not given),-2.06% (inactive)
6,NNC(=O)CSc1nnc(-c2ccccc2)n1-c1ccccc1,3.63% (inactive)
7,O=S(=O)(Nc1n[nH]c(C(F)(F)F)n1)c1ccccc1,6.01% (inactive)
8,O=C(NCc1ccccn1)c1ccc2nc(-c3ccco3)c(-c3ccco3)nc2c1,9.85% (inactive)
9,O=C(Nc1cc(S(=O)(=O)N2CCOCC2)ccc1Cl)c1cc(=O)c2ccccc2o1,1.24% (inactive)
10,COC(C)(C)[C@]12CC(O)(C(C)C)ON1[C@H]1CCCCC1N2O (stereo not given in full),-1% (inactive)
11,CCOc1cc(C2C(C(=O)c3ccco3)=C(O)C(=O)N2Cc2ccccc2)ccc1O (stereo not given),5.32% (inactive)
12,CC1(C)Cc2ccccc2-c2[nH]c(=S)[nH]c(=O)c21,49.1% (active)
13,CCc1ccnc(NS(=O)(=O)c2ccc3c(c2)OCCO3)c1,-3.2% (inactive)
14,CCCCCCSc1nsc(N)n1,3.46% (inactive)
15,COc1cc2[nH]c(=S)n(Cc3ccc(C)o3)c(=O)c2cc1OC,23.2% (active)
16,NC(=O)c1cc(S(=O)(=O)NCCCc2ccco2)cs1,2.54% (inactive)
17,COc1cc(C(=O)NCC(c2ccco2)N2CCCC2)ccc1OCc1ccccc1 (stereo not given),2.49% (inactive)
18,CN(c1ccccc1)S(=O)(=O)c1cccc(NC(=O)Cc2ccc(Cl)cc2)c1,4.43% (inactive)
19,O=C1C(=O)N(CCN2CCOCC2)C(c2cccc(Cl)c2)/C1=C(/O)c1ccc2c(c1)OCO2 (stereo not given),31.6% (active)
20,CC(C)CN(C(=O)CSc1nncn1C)C1CCS(=O)(=O)C1 (stereo not given),2.15% (inactive)
21,Cc1ccc(NC(=O)C2(N3CCC3=O)CCCCC2)cc1,3.49% (inactive)
22,CCOc1ccc(C(=O)Nc2cc(Cl)ccc2-n2cncn2)cc1OC,1.32% (inactive)
23,O=C(CNCc1ccco1)Nc1cc(S(=O)(=O)N2CCOCC2)ccc1N1CCCC1,6.04% (inactive)
24,O=C1C(=O)N(CCN2CCOCC2)C(c2ccccn2)/C1=C(/O)c1ccc(Cl)cc1 (stereo not given),-1.05% (inactive)

row,Structure (SMILES),inhibition of corepressor binding
1,COC(=O)[C@]1(C)N[C@H](c2ccc(-c3ccc(Cl)c(Cl)c3)cc2)[C@@H]2C(=O)N(C)C(=O)[C@@H]21,-0.27% (inactive)
2,CC(=O)N=c1ncn(CC(COC(C)=O)OC(C)=O)c2nc[nH]c12 (stereo not given),0.37% (inactive)
3,O=C1C(=O)N(CCCN2CCOCC2)C(c2ccc([N+](=O)[O-])cc2)/C1=C(\O)c1ccc2c(c1)OCCO2 (stereo not given),2.15% (inactive)
4,CN(CC(=O)NCc1ccc2c(c1)OCO2)CC(=O)Nc1ccc(F)c(F)c1F,1.07% (inactive)
5,CN(Cc1ccccc1F)C(=O)C(Cc1ccccc1)NC(=O)c1ccccc1 (stereo not given),0.68% (inactive)
6,CN(Cc1ccccc1)Cc1ccccc1F,24.1% (active)
7,Cn1c(=O)c(=O)n(C)c2cc(S(=O)(=O)CCC(=O)N3CCCCC3)ccc21,1.89% (inactive)
8,Cc1ccc(CN(N=Nc2nonc2N)c2nonc2N)c(C)c1,-0.3% (inactive)
9,C=CCOc1cccc(C2C(C(=O)c3ccc(C)o3)=C(O)C(=O)N2c2nnc(C)s2)c1 (stereo not given),14.1% (inactive)
10,COc1ccc2c3c1O[C@H]1C[C@@H](O)C=C[C@@]31CCN(C)C2,4.69% (inactive)
11,O=C(CCN1C(=O)c2ccncc2C1=O)Nc1cc(F)ccc1F,-0.36% (inactive)
12,CCOc1ccc2nc(C(=O)N3CCCC(C)C3)sc2c1 (stereo not given),-1.62% (inactive)
13,O=[N+]([O-])/C(N=Nc1ccccc1)=N\Nc1ccccc1,-0.3% (inactive)
14,COc1ccccc1C(C)NC(=O)Cc1ccsc1 (stereo not given),2.21% (inactive)
15,CCOc1ccc(OCC)c(NC(=O)C(NS(=O)(=O)c2ccc3c(c2)oc(=O)n3C)C(C)C)c1 (stereo not given),5.32% (inactive)
16,CCOc1cc(C2/C(=C(/O)c3ccc(S(=O)(=O)N4CCCCC4)cc3)C(=O)C(=O)N2CCOC)ccc1O (stereo not given),0.08% (inactive)
17,O=[N+]([O-])c1ccc(NC(=S)N2CCN(c3ccccn3)CC2)cc1,4% (inactive)
18,Cc1ccc2c(c1)N(CC(=O)N1CCC(C)CC1)C(=O)c1cccnc1O2,3.77% (inactive)
19,COc1ccc(C2CC(=O)Nc3sc(=N)c4c(N)c(C#N)c(N)nc4c32)cc1OC (stereo not given),-3.58% (inactive)
20,COc1cc2[nH]c(=S)n(CCN3CCCCC3C)c(=O)c2cc1OC (stereo not given),0.84% (inactive)
21,CCc1ccc(S(=O)(=O)Nc2cc3c(cc2N2CCCCC2)n(C)c(=O)c(=O)n3C)cc1,-2.2% (inactive)
22,COc1cc([C@H](Cc2ccccc2)NC(C)=O)oc(=O)c1,-1.34% (inactive)
23,N#Cc1ccc(C(=O)OCC(=O)NC(=O)NC2CCCCC2)cc1,0.11% (inactive)
